E-selectin induc: induces E-selectin expression in human endothelial cells; HUVEC E-selectin immunofluorescence imaging; normalized: neutral wells 0, TNF-alpha wells 100; P16581; actives 0.37% (n = 260,000); activation, % at 7.58 µM;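 active = mean E-selectin-positive cell signal at least 10% of the positive control, reached in at least 60% of replicates, without over 20% cell loss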
Target sequence (P16581 whole entry, looked up): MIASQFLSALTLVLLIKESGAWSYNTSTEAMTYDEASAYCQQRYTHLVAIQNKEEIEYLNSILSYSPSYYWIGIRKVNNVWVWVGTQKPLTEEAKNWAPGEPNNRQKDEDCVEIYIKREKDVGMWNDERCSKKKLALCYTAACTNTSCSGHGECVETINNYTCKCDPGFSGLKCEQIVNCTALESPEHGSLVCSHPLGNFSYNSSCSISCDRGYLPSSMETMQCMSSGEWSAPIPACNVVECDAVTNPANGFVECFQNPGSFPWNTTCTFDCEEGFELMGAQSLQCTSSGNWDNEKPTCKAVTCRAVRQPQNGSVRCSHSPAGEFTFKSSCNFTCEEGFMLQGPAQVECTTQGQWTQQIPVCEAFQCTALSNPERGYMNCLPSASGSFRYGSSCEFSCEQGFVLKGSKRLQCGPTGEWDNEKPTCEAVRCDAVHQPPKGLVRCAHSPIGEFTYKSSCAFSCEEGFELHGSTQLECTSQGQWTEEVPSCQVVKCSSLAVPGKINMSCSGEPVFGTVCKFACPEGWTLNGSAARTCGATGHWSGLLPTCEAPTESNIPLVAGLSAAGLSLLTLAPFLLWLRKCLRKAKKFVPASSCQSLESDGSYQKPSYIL
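Material: HUVEC primary endothelial cells; Amount: 3,000 cells per well; Dosing: single concentration; Medium: EGM-2 growth medium on 0.1% gelatin-coated wells; Read-out basis: percent E-selectin-positive cells; Signal: immunofluorescence imaging; Control set: TNF-alpha, DMSO.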
A number is an active result; 0 = inactive. The sample as a whole holds a higher share of hits than the screen did.

SMILES | E-selectin induc
Cc1c(C(=O)O)cccc1-n1c(C)cc(/C=C(/C#N)C(=O)NCc2ccccc2)c1C | 83
Cc1cc(/C=C(/C#N)C(=O)O)c(C)n1-c1cccc2ccccc12 | 0
C[C@@H](NC(=O)C[C@H]1CC[C@H]2[C@@H](COC[C@@H](O)CN2C(=O)Nc2cc(Cl)cc(Cl)c2)O1)c1ccccc1 | 0
CCCNC(=O)Nc1ccc2c(c1)C(=O)N(C)C[C@@H](OC)[C@@H](C)CN(Cc1ccncc1)[C@@H](C)CO2 | 0
C[C@H]1CCCCO[C@@H](CN(C)CC2CCCCC2)[C@@H](C)CN([C@@H](C)CO)C(=O)c2cc(NS(=O)(=O)c3cccs3)ccc2O1 | 0
O=C(C[C@H]1C=C[C@H](NC(=O)C2CCOCC2)[C@H](CO)O1)NCC1CCCCC1 | 0
Cc1cccc(NC(=O)c2cc[n+]([O-])cc2)c1C | 0
Cc1cc2c(=Cc3ccc(N(C)C)cc3)c3ccccc3n2[n+]1C | 49.0
COc1ccccc1CN1CC(C(=O)N(C)CCCn2nc(C)cc2C)CCC1=O (configuration not stated) | 0
CN(C)c1ccc(/C=N/N2C(=O)c3ccccc3C2=O)cc1 | 0
NS(=O)(=O)c1ccc(NC(=O)CCC(=O)N2CCOCC2)cc1 | 34.2
CC(C)(C)c1cc(CCC(=O)NCc2cccnc2)cc(C(C)(C)C)c1O | 0
Cc1cc2cc(CNC(=O)Nc3ccc(Cl)c(Cl)c3)ccc2n1C | 141.9
C[C@@H]1CN([C@H](C)CO)C(=O)c2cccc(NC(=O)C3CC3)c2O[C@H]1CN(C)Cc1ccc(-c2ccccc2)cc1 | 0
O=C(CCC(=O)N1CCCCC1)Nc1ccc(Cl)c(Cl)c1 | 0
C[C@@H]1CN([C@@H](C)CO)C(=O)Cc2cc(NC(=O)Cc3cn(C)c4ccccc34)ccc2O[C@H]1CN(C)C(=O)Nc1ccc(C(F)(F)F)cc1 | 0
COC(=O)c1sc2nc(SCC(=O)N(C)c3ccccc3)n(N)c(=O)c2c1C | 154.0
C[C@@H]1CN([C@@H](C)CO)C(=O)Cc2cc(NC(=O)Nc3ccc4c(c3)OCO4)ccc2O[C@@H]1CN(C)S(=O)(=O)c1cn(C)cn1 | 0
Cc1ccc(S(=O)(=O)N(C)C[C@H]2Oc3ccc(NC(=O)Cn4cnnn4)cc3C(=O)N([C@H](C)CO)C[C@@H]2C)cc1 | 0
COC(=O)C(=O)C/C(=N/Nc1ncnc2ccccc12)c1ccc(Cl)cc1 | 0
COc1ccccc1CN1CC(C(=O)N(CCO)Cc2cccs2)CCC1=O (configuration not stated) | 0
C[C@H](CO)N1C[C@H](C)[C@H](CN(C)Cc2ccccc2)Oc2c(NC(=O)C3CCCCC3)cccc2C1=O | 0
O=C(C[C@H]1CC[C@H](NC(=O)C2CCOCC2)[C@@H](CO)O1)NCc1ccccc1Cl | 0
C[C@H](CO)N1C[C@H](C)[C@H](CN(C)C(=O)c2ccncc2)OCCCC[C@H](C)Oc2ccc(NC(=O)CCCCCC(=O)Nc3ccccc3N)cc2C1=O | 0
CC(C)CC#Cc1ccc2c(c1)O[C@H](CN(C)Cc1ccncc1)[C@H](C)CN([C@@H](C)CO)S2(=O)=O | 107.8
SMILES | E-selectin induc
C[C@H](CO)N1C[C@H](C)[C@@H](CN(C)Cc2ccc(C(=O)Nc3ccccc3N)cc2)Oc2c(NC(=O)c3ccncc3)cccc2C1=O | 0
Cc1ccc(N2C(=O)C3CCCN3C2=S)c(C)c1 (configuration not stated) | 0
O=C(COC(=O)c1ccccc1NCCO)NCCc1ccccc1 | 0
COc1ccc(S(=O)(=O)Nc2ccc3c(c2)C(=O)N([C@H](C)CO)C[C@@H](C)[C@H](CN(C)C(=O)Nc2ccccc2)OCCCC[C@H](C)O3)cc1 | 0
COc1cccc(CNC(=O)c2cc3c(c(-c4cccc(-c5ccncc5)c4)n2)[C@@H](CCO)N([S@](=O)C(C)(C)C)C3)c1 | 0
O=C(C[C@@H]1CC[C@H]2[C@@H](COC[C@@H](O)CN2S(=O)(=O)c2ccc(Cl)cc2)O1)NCCN1CCCCC1 | 0
O=C(Nc1cc(F)ccc1F)N1CC(=O)N2[C@H](CO)[C@H](c3ccc(-c4cccnc4)cc3)[C@H]2C1 | 0
N=C1C(c2nc3ccccc3s2)=C(O)CN1NC(=O)c1ccco1 | 32.8
C[C@H](CO)N1C[C@H](C)[C@H](CN(C)Cc2ccccc2)Oc2ccc(NC(=O)Cn3cnnn3)cc2C1=O | 0
C[C@H](CO)N1C[C@H](C)[C@H](CN(C)S(=O)(=O)c2ccc(Cl)cc2)Oc2ccc(NC(=O)NC3CCCCC3)cc2C1=O | 435.6
CCCc1ccc(C(=O)NNc2ccccc2F)cc1 | 55.0
CCNC[C@H]1[C@@H](c2ccccc2)[C@@H](CO)N1C(=O)Cc1ccccn1 | 0
COc1ccc(-c2ccc([C@H]3[C@@H](CO)N(C(=O)C4CCC4)[C@H]3C#N)cc2)cc1 | 0
C[C@@H]1CN([C@H](C)CO)C(=O)c2cccc(NC(=O)c3ccc(-c4nccs4)cc3)c2O[C@@H]1CN(C)Cc1ccc(Oc2ccccc2)cc1 | 0
C[C@H](CO)N1C[C@H](C)[C@H](CN(C)S(=O)(=O)c2ccc(Cl)cc2)OCCCC[C@H](C)Oc2ccc(NS(=O)(=O)c3cccs3)cc2C1=O | 0
C[C@@H]1CN([C@@H](C)CO)C(=O)c2cc(NC(=O)NC3CCCCC3)ccc2O[C@H]1CN(C)S(=O)(=O)c1ccc(Cl)cc1 | 0
C[C@H]1CN([C@@H](C)CO)C(=O)Cc2cc(NC(=O)Cc3cn(C)c4ccccc34)ccc2O[C@H]1CN(C)C(=O)Nc1ccc(C(F)(F)F)cc1 | 0
C[C@H](CO)N1C[C@H](C)[C@H](CN(C)C(=O)Nc2ccc3c(c2)OCO3)Oc2c(NC(=O)c3cnccn3)cccc2C1=O | 0
COc1ccc(CNC(=O)Cn2cc(C)c(=O)[nH]c2=O)cc1 | 0
C[C@H](CO)N1C[C@H](C)[C@@H](CN(C)C(=O)CCCN(C)C)OCCCC[C@H](C)Oc2ccc(NS(=O)(=O)c3ccccc3)cc2C1=O | 0
C[C@H](CO)N1C[C@H](C)[C@H](CN(C)C(=O)Nc2ccc(C(F)(F)F)cc2)Oc2ccc(NC(=O)Cc3cn(C)c4ccccc34)cc2CC1=O | 0
Cc1ccc(S(=O)(=O)N[C@H]2CC[C@@H](CC(=O)NC3CCCCC3)O[C@H]2CO)cc1 | 0
C[C@@H]1CN([C@H](C)CO)C(=O)c2cc(NC(=O)Nc3ccc4c(c3)OCO4)ccc2O[C@H]1CN(C)S(=O)(=O)c1ccc(F)cc1 | 51.2
CCC(=O)N(C)C[C@@H]1Oc2ncc(/C=C/c3ccccc3)cc2C(=O)N([C@H](C)CO)C[C@@H]1C | 0
O=C(C[C@@H]1CC[C@H]2[C@@H](COC[C@H](O)CN2S(=O)(=O)c2ccc(Cl)cc2)O1)N[C@H]1CCN(Cc2ccccc2)C1 | 0
SMILES | E-selectin induc
C[C@H]1CN([C@@H](C)CO)C(=O)Cc2cc(NC(=O)Cn3cnnn3)ccc2O[C@@H]1CN(C)Cc1ccc(Oc2ccccc2)cc1 | 0
CNC[C@H]1Oc2c(NC(=O)C3CCOCC3)cccc2C(=O)N([C@@H](C)CO)C[C@H]1C | 0
CCOC(=O)NC(=O)/C(C#N)=C/c1ccc(N(C)C)cc1 | 0
CCCC#Cc1ccc2c(c1)O[C@@H](CN(C)C(=O)c1ccccc1)[C@@H](C)CN([C@@H](C)CO)S2(=O)=O | 0
CC(=O)N1C[C@@H]2[C@H](c3ccccc31)[C@@H](CO)N2C(=O)CC1CC1 | 0
O=[N+]([O-])c1ccc(C=Nc2ccccc2)cc1 | 0
CCCN(C)C[C@@H]1Oc2ncc(Br)cc2C(=O)N([C@@H](C)CO)C[C@@H]1C | 0

Screens deposited in PubChem BioAssay by Broad Institute.
